# Laboratory results reported in ChEMBL document CHEMBL4000167, “Chlorotheolides A and B, Spiroketals Generated via Diels-Alder Reactions in the Endophytic Fungus Pestalotiopsis theae” (J Nat Prod, 2016).
# Activity calls are given as the source filed them. The rule behind the calls is not given here.
# Legend:
# HeLa [1] = assay: Antiproliferative activity against human HeLa cells at 20 ug/ml after 48 hrs by MTS assay; assay type: functional, cell-based
# Outline: (§1)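 Cells seeded at (2−5) × 10^3 per well in 96-well plates and allowed to attach overnight. Medium was then replaced with medium containing test compound by serial dilution from 100 mM DMSO stocks, or 0.1% DMSO, with cisplatin as positive control. Incubation was 48 h at 37 °C in 5% CO2, then MTS was added for 90 min at 37 °C. Absorbance read at 490 nm; triplicate.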
# MCF7 = assay: Antiproliferative activity against human MCF7 cells at 20 ug/ml after 48 hrs by MTS assay; assay type: functional, cell-based; outline: as §1
# HeLa [2] = assay: Induction of autophagy in human HeLa cells assessed as accumulation of membrane vacuoles at 10 uM at 2 hrs by transmission electron microscopic method; assay type: functional, cell-based
# Outline: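 HeLa cells treated with 10 μM for 2 h, then washed in PBS, trypsinized and pelleted. Pellets fixed in 4% paraformaldehyde at 4 °C overnight and postfixed in 1% OsO4 in cacodylate buffer for 1 h at RT. They were then dehydrated in ethanol, rinsed in propylene oxide and embedded in Spurr resin. Thin sections examined by TEM.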
# HeLa [3] = assay: Induction of autophagy in human HeLa cells assessed as increase in punctate LC3 accumulation at 10 uM after 2 hrs by immunofluorescence method; assay type: functional, cell-based
# Outline: (§2)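 They were fixed in 4% paraformaldehyde and permeabilized in Ca/Mg-free PBS with 0.1% Triton X-100 and 0.5% BSA. Staining used anti-LC3 and Alexa Fluor secondaries, with DAPI mounting. LC3 puncta were counted by fluorescence microscopy.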
# HeLa [4] = assay: Induction of autophagy in human HeLa cells assessed as increase in punctate LC3 accumulation at 10 uM after 2 hrs in presence of chloroquine by immunofluorescence method; assay type: functional, cell-based; outline: as §2
# HeLa [5] = assay: Induction of autophagy in human HeLa cells assessed as effect on ratio of LC3-2 to actin at 1 uM after 2 hrs by immunoblot method relative to control; assay type: functional
# Outline: (§3)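 Lysis in Tris-HCl pH 7.4 buffer with EDTA, EGTA, DTT, 1% Triton X-100, 1% SDS and protease inhibitors. SDS-PAGE, PVDF transfer, HRP secondary antibodies, ECL detection. LC3-II band expressed as a ratio to actin.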
# HeLa [6] = assay: Induction of autophagy in human HeLa cells assessed as effect on ratio of LC3-2 to actin at 1 uM after 2 hrs in presence of chloroquine by immunoblot method relative to control; assay type: functional; outline: as §3
# HeLa [7] = assay: Induction of autophagy in human HeLa cells assessed as effect on ratio of SQSTM1/p62 to actin at 1 uM after 2 hrs by immunoblot method relative to control; assay type: functional
# Outline: (§4)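 Lysis used Triton X-100/glycerol buffer: 50 mM Tris-HCl pH 7.4, 4 mM EDTA, 2 mM EGTA, 1 mM DTT, 1% Triton X-100, 1% SDS and protease inhibitors. Lysates were run on SDS-PAGE, blotted to PVDF and detected by HRP secondaries with ECL. p62/actin ratio calculated.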
# HeLa [8] = assay: Induction of autophagy in human HeLa cells assessed as effect on ratio of SQSTM1/p62 to actin at 10 uM after 2 hrs by immunoblot method relative to control; assay type: functional; outline: as §4
# HeLa [9] = assay: Induction of autophagy in human HeLa cells assessed as effect on ratio of SQSTM1/p62 to actin at 20 uM after 2 hrs by immunoblot method relative to control; assay type: functional; outline: as §4
# HeLa [10] = assay: Induction of autophagy in human HeLa cells assessed as effect on ratio of SQSTM1/p62 to actin at 1 uM after 2 hrs in presence of chloroquine by immunoblot method relative to control; assay type: functional; outline: as §4
# HeLa [11] = assay: Induction of autophagy in human HeLa cells assessed as effect on ratio of SQSTM1/p62 to actin at 10 uM after 2 hrs in presence of chloroquine by immunoblot method relative to control; assay type: functional; outline: as §4
# HeLa [12] = assay: Induction of autophagy in human HeLa cells assessed as effect on ratio of SQSTM1/p62 to actin at 20 uM after 2 hrs in presence of chloroquine by immunoblot method relative to control; assay type: functional; outline: as §4
# HeLa [13] = assay: Induction of autophagy in human HeLa cells assessed as effect on ratio of LC3-2 to actin at 10 uM after 2 hrs by immunoblot method relative to control; assay type: functional; outline: as §3
# HeLa [14] = assay: Induction of autophagy in human HeLa cells assessed as effect on ratio of LC3-2 to actin at 20 uM after 2 hrs by immunoblot method relative to control; assay type: functional; outline: as §3
# HeLa [15] = assay: Induction of autophagy in human HeLa cells assessed as effect on ratio of LC3-2 to actin at 10 uM after 2 hrs in presence of chloroquine by immunoblot method relative to control; assay type: functional; outline: as §3
# HeLa [16] = assay: Induction of autophagy in human HeLa cells assessed as effect on ratio of LC3-2 to actin at 20 uM after 2 hrs in presence of chloroquine by immunoblot method relative to control; assay type: functional; outline: as §3
# HeLa [17] = assay: Induction of autophagy in human HeLa cells assessed as effect on ratio of SQSTM1/p62 to actin at 15 uM after 2 hrs by immunoblot method relative to control; assay type: functional; outline: as §4
smiles,measurement,setting,value
C=C(C(=O)O)[C@@H](CCCCCCCC)C(=O)O,inhibition,HeLa [1],inactive
same,inhibition,MCF7,inactive
CCCCCCCC1=COC(=O)[C@]12C[C@]1(C(=O)OC)C=C(OC)[C@@]2(Cl)C(=O)[C@]12OC(=O)c1c(O)cc(C)cc1O2,Activity,HeLa [2],Active
same,Activity,HeLa [3],Active
same,Activity,HeLa [4],Active
same,fold change (FC),HeLa [5],1.03
same,fold change (FC),HeLa [6],10.98
same,fold change (FC),HeLa [7],2.76
same,fold change (FC),HeLa [8],3.61
same,fold change (FC),HeLa [9],2.84
same,fold change (FC),HeLa [10],2.84
same,fold change (FC),HeLa [11],2.19
same,fold change (FC),HeLa [12],1.94
same,fold change (FC),HeLa [13],0.79
same,fold change (FC),HeLa [14],2.9
same,fold change (FC),HeLa [15],12.53
same,fold change (FC),HeLa [16],10.86
COC(=O)C1=CC(OC)=C(Cl)C(=O)C12OC(=O)c1c(O)cc(C)cc1O2 (stereo not given),inhibition,HeLa [1],inactive
same,inhibition,MCF7,inactive
CCN(CC)CCCC(C)Nc1ccnc2cc(Cl)ccc12 (stereo not given) [CHLOROQUINE],fold change (FC),HeLa [17],1.8
